From PubChem BioAssay AID651944 (The Scripps Research Institute Molecular Screening Center, 2012)
Calls of active or inactive are those of the source.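 The calls were made as follows: active = IC50 at or below 10 µM; inactive = IC50 above 10 µM.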

System: E. coli V66 + mutant T4 phage, OD growth
Experiment: growth suppression of RecBCD+ V66 E. coli with mutant T4, dose response, counter-screen for AddAB inhibitor project, absorbance, round 2 (AID 651944)
Method in brief: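 Assay system: recBCD+ Escherichia coli strain V66 challenged with mutant T4 phage | Medium: Cation-adjusted Mueller Hinton broth with 0.1% glycerol | Compound dosing: 10 doses, 1:3 steps, from 118.6 µM | Incubation: Compound preincubation 60 min, then phage 18 h, 37 °C | Detection: Absorbance at 600 nm | Evaluation: IC50 from four-parameter curve fit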

Compound | IC50
CCn1cc(C(=O)O)c(=O)c2cnc(N3CCN(C(=S)Nc4ccccc4OC)CC3)nc21 | > 119 µM (inactive)
CCn1cc(C(=O)O)c(=O)c2cnc(N3CCN(C(=S)NC(=O)c4cccc(C)c4)CC3)nc21 | > 39.5 µM (inactive)
CCn1cc(C(=O)O)c(=O)c2cnc(N3CCN(C(=S)NCc4ccccc4)CC3)nc21 | > 119 µM (inactive)
CCn1cc(C(=O)O)c(=O)c2cnc(N3CCN(C(=S)Nc4ccc(Cl)cc4)CC3)nc21 | 80.9 µM (inactive)
CCn1cc(C(=O)O)c(=O)c2cnc(N3CCN(C(=S)Nc4cccc(C(F)(F)F)c4)CC3)nc21 | 77.8 µM (inactive)
CCn1cc(C(=O)O)c(=O)c2cnc(N3CCN(C(=S)Nc4ccccc4F)CC3)nc21 | > 119 µM (inactive)
